The text below walks through data of ChEMBL document CHEMBL1145075, “A new class of diamine-based human histamine H3 receptor antagonists: 4-(aminoalkoxy)benzylamines” (J Med Chem, 2003).

As usually defined, the Ki is the equilibrium dissociation constant of an inhibitor or competing ligand from its target. In general, half-life refers to the time needed for the level to fall by half in the phase considered. Low readings indicate fast loss, high ones slow loss.

The target of data set [1] is T1, Histamine H3 receptor (Homo sapiens, UniProt Q9Y5N1). Description: In vitro binding affinity for human Histamine H3 receptor by displacing N-[3H]-methylhistamine in SK-N-MC cells was determined. In kind it is cell-based. In a few lines: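 Cloned human H3 receptor stably expressed in SK-N-MC cells; binding run per an earlier published procedure.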
Data set [2] deals with T1, Histamine H3 receptor. The data set is described as follows: Histamine-induced inhibition of forskolin- stimulated cAMP accumulation in SK-N-MC cells overexpressing the human Histamine H3 receptor. In kind it is functional, cell-based. The settings on record: read-out: pA2 (converted). In a few lines:
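SK-N-MC sublines stably expressing human H3 receptor plus β-galactosidase reporter driven by multiple cAMP responsive elements. Compound added to media, forskolin (5 μM final) 5 min later, then 6 h at 37 °C. Cells PBS-washed, lysed, color developed with chlorophenol red β-D-galactopyranoside, absorbance 570 nm. pA2 from Schild regression of EC50 values.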
A general note: cAMP levels reflect the balance of adenylyl cyclase and phosphodiesterase activity.

Data set [3] in a line: Human plasma protein binding activity was determined. Format: ADME, cell-free. The essentials: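 Human plasma protein binding measured by an outside contract laboratory.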
Data set [4] is described as follows: stabilit in human liver microsome expressed as Half life. Format: ADME. To be noted: liver microsomes. The essentials: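 Stability in human liver microsomes measured by an outside contract laboratory; reported as half-life.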
In general terms: Liver microsomes are vesicles of endoplasmic reticulum, rich in cytochrome P450 enzymes.

The target in data set [5] is Histamine H3 receptor (Rattus norvegicus, UniProt Q9QYN8). Description: In vitro binding affinity for rat Histamine H3 receptor by displacing N-[3H]-methylhistamine in rat cortex membranes was determined.
Sequence of Histamine H3 receptor (Rattus norvegicus, UniProt Q9QYN8) (Q9QYN8 whole entry): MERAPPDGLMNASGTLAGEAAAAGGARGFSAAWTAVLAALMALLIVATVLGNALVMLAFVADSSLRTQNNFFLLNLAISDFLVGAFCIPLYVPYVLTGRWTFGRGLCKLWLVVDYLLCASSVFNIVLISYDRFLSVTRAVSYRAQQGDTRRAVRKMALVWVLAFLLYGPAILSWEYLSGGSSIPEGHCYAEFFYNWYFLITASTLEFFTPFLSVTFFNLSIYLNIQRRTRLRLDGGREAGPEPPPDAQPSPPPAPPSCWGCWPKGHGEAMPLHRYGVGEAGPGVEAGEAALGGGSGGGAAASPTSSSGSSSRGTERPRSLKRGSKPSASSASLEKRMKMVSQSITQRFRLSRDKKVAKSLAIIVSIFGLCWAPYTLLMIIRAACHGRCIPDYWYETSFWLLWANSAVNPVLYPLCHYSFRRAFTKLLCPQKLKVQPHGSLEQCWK

T1 sequence (Q9Y5N1 whole entry): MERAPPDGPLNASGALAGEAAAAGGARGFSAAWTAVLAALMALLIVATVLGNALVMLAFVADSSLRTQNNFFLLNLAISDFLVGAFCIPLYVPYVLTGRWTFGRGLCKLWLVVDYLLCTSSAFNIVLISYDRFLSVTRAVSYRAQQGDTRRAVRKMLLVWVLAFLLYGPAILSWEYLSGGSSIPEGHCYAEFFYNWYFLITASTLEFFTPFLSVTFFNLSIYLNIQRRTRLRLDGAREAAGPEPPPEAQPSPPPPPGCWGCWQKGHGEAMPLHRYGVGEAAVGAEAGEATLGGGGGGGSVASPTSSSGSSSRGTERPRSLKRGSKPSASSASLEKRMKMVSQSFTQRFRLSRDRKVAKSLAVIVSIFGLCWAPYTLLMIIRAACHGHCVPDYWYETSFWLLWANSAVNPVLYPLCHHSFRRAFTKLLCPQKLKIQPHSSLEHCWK

In data set [1], `c1ccc(CC2CCN(Cc3ccc(OCCCN4CCCCC4)cc3)CC2)cc1` showed an inhibitory constant (Ki) of 1.51 nM.

`c1cc(OCCN2CCCCC2)ccc1CN1CCCCC1` had a Ki in data set [1] of 8.91 nM. For the same molecule, the Kb in data set [2] was 8.91 nM.

Molecule `CCN(CC)CCCOc1ccc(CN2CCCCC2)cc1` showed a Ki in data set [1] of 1.23 nM.

`CN(C)CCOc1ccc(CN2CCCCC2)cc1` showed a Ki in data set [1] of 3.89 nM. The Kb in data set [2] is 10.5 nM.

Regarding `c1cc(OCCCC2CCCCC2)ccc1CN1CCCCC1`, in data set [1], the Ki is 631 nM.

In data set [1], `CN1CCN(Cc2ccc(OCCCN3CCCCC3)cc2)CC1` showed a Ki of 1.35 nM.

In data set [1], `c1cc(OCCCN2CCCCC2)ccc1CC1CCCCC1` gave a Ki of 50.1 nM.

The molecule `c1cc(OCCCN2CCCCC2)ccc1CN1CCOCC1` showed a Ki in data set [1] of 0.871 nM. In data set [2], the Kb was 0.537 nM.

In data set [1], `CN(C)Cc1ccc(OCCCN2CCCCC2)cc1` had an inhibition constant Ki of 0.933 nM.

In turn, `OC1CCN(Cc2ccc(OCCCN3CCCCC3)cc2)CC1` showed a Ki in data set [1] of 0.741 nM. Besides, in data set [2], the Kb was 0.229 nM.

`c1ccc2c(c1)CCC2NCc1ccc(OCCCN2CCCCC2)cc1` (stereo not given) gave a Ki in data set [1] of 0.832 nM.

`c1ccc2c(c1)CCN(Cc1ccc(OCCCN3CCCCC3)cc1)C2` showed a Ki in data set [1] of 1.7 nM.

`c1cc(OCCCN2CCOCC2)ccc1CN1CCCCC1` gave a Ki in data set [1] of 2.29 nM.

`c1ccc(NCc2ccc(OCCCN3CCCCC3)cc2)cc1` had a Ki in data set [1] of 8.32 nM.

With `CCN(CC)CCOc1ccc(CN2CCCCC2)cc1`, in data set [1], affinity was put at a Ki of 50.1 nM.

Take `c1cc(OCCCN2CCCCC2)ccc1CN1CCCCC1` [JNJ-5207852]: the Binding in data set [3] is reported as 54%. The half-life in data set [4] was greater than 24 h. For the same molecule, the Ki in data set [5] was 0.457 nM.

`c1cc(OCCCN2CCCCC2)ccc1CNC1CCCCC1` had a Ki in data set [1] of 0.513 nM. In addition, in data set [2], the Kb is 0.195 nM.

For `NC(=O)C1CCN(Cc2ccc(OCCCN3CCCCC3)cc2)CC1`, in data set [1], affinity was put at a Ki of 0.955 nM.
